# In ChEMBL document CHEMBL3297678, “New insights into the biological properties of Crocus sativus L.: chemical modifications, human monoamine oxidases inhibition and molecular modeling studies” (Eur J Med Chem, 2014):
# Key:
# [1] = biological target: T1, Amine oxidase [flavin-containing] A (Homo sapiens, UniProt P21397); assay: Inhibition of recombinant human MAO-A expressed in insect cells assessed as inhibition of oxidation of kynuramine to 4-hydroxyquinoline after 20 mins by fluorescence spectrophotometry
# T1 sequence (P21397 whole entry): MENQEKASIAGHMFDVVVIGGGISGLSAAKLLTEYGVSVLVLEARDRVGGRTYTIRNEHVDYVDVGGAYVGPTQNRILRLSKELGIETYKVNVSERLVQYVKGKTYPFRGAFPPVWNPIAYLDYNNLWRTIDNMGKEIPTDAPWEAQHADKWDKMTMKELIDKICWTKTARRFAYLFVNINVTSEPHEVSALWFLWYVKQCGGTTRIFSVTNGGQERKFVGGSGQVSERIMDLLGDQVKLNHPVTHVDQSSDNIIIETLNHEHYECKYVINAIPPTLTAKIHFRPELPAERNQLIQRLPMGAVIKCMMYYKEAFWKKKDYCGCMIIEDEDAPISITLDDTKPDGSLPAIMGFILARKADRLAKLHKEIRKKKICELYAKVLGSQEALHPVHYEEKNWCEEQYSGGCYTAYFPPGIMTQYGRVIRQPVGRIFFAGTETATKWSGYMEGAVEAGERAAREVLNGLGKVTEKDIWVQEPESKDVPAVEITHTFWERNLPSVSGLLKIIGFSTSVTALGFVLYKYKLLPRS
# How it was run: (§1)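 Enzyme source was insect-cell microsomes carrying recombinant hMAO-A or hMAO-B. Kynuramine substrate was oxidized to 4-hydroxyquinoline in 100 mM potassium phosphate, pH 7.4, made isotonic with 20.2 mM KCl, with 4% DMSO and varied inhibitor concentrations. Product was read by fluorescence (ex 310/em 400 nm) against a linear calibration curve. Controls excluded inhibitor fluorescence or quenching. IC50 came from a one-site competition fit of initial rate versus log[inhibitor]; mean ± SD of triplicates.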
# [2] = biological target: T2, Amine oxidase [flavin-containing] B (Homo sapiens, UniProt P27338); assay: Inhibition of recombinant human MAO-B expressed in insect cells assessed as inhibition of oxidation of kynuramine to 4-hydroxyquinoline after 20 mins by fluorescence spectrophotometry; how it was run: as §1
# T2 sequence (P27338 whole entry): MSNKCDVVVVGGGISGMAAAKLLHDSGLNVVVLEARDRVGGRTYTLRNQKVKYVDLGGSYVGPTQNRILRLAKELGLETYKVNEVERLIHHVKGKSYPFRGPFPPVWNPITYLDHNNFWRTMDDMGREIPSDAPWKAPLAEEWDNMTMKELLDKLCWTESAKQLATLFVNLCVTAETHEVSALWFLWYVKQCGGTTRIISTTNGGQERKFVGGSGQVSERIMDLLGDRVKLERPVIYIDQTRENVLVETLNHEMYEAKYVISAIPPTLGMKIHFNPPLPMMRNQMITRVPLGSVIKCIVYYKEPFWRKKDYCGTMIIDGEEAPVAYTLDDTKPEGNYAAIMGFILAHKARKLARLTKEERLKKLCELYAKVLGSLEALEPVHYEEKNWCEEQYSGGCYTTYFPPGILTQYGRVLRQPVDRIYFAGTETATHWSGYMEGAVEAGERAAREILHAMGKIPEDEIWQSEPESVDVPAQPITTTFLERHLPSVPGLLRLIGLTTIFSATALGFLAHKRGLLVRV
# Homo sapiens = species: Homo sapiens; assay: Selectivity ratio of IC50 for recombinant human MAO-B expressed in insect cells to IC50 for recombinant human MAO-A expressed in insect cells
IC50 ([1]; read-out: IC50) [µM],IC50 ([2]; read-out: IC50) [µM],IC50 [1],IC50 [2],SMILES,Ratio IC50 (Homo sapiens)
9.93,0.1,–,–,CC1=C(/C=N/Nc2nc(-c3cccc([N+](=O)[O-])c3)cs2)C(C)(C)CC=C1,–
93.2,117,–,–,CC1=C(/C=N/N(C)C(N)=S)C(C)(C)CC=C1,–
170,128,–,–,CC(/C=C/C=C(\C)C(=O)O[C@@H]1O[C@H](CO[C@@H]2O[C@H](CO)[C@@H](O)[C@H](O)[C@H]2O)[C@@H](O)[C@H](O)[C@H]1O)=C\C=C\C=C(C)\C=C\C=C(/C)C(=O)O[C@@H]1O[C@H](CO[C@@H]2O[C@H](CO)[C@@H](O)[C@H](O)[C@H]2O)[C@@H](O)[C@H](O)[C@H]1O [CROCIN],–
164,111,–,–,CC1=C(/C=N/NC(N)=O)C(C)(C)CC=C1,–
19.5,224,–,–,CC1=C(/C=N/NC(=S)Nc2ccccc2)C(C)(C)CC=C1,11
86.6,215,–,–,CC1=C(/C=N/N=C2\SCC(=O)N2Cc2ccccc2)C(C)(C)CC=C1,–
132,168,–,–,CC1=C(/C=N/N=C2/NC(=O)CS2)C(C)(C)CC=C1,–
56.8,74.5,–,–,CC1=C(/C=N/NC(N)=S)C(C)(C)CC=C1,–
–,–,Not Active,Not Active,CC1=C(C=O)C(C)(C)CC=C1,–
